According to BindingDB's records for doi:10.1016/j.ejmech.2021.113996 (The University of Michigan Medical School, 2022):

Assays:
[1] = molecular target: T1, Phosphatidylinositol 4,5-bisphosphate 3-kinase catalytic subunit delta isoform (Homo sapiens, UniProt O00329); assay: Inhibition of human PI3Kdelta by TR-FRET based Adapta assay
T1 sequence (O00329 whole entry): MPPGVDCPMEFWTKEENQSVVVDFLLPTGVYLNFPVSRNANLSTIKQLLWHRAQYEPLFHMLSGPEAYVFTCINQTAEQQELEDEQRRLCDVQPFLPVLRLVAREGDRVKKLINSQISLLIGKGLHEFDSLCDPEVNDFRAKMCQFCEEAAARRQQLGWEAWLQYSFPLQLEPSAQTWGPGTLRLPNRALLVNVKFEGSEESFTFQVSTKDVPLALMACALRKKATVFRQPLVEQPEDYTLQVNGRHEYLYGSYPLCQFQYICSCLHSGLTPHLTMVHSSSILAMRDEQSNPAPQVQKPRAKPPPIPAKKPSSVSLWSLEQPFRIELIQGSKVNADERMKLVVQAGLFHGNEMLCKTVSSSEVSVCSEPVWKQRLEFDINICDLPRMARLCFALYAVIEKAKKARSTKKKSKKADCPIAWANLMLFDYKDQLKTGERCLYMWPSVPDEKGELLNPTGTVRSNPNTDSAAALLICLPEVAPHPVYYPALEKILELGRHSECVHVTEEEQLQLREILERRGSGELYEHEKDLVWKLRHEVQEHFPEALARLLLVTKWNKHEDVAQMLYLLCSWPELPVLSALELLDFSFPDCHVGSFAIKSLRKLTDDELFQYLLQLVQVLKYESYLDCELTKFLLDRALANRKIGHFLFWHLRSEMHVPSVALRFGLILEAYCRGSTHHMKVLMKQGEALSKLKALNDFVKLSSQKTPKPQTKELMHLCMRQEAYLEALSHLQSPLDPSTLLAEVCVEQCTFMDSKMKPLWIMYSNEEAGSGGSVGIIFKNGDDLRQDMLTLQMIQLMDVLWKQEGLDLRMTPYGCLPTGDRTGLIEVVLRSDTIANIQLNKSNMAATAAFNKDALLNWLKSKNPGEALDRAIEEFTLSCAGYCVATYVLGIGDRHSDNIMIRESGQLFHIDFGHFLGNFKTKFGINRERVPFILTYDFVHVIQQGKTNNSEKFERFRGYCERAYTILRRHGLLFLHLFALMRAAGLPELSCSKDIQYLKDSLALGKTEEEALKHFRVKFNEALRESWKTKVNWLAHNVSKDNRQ

[2] = molecular target: Phosphatidylinositol 4,5-bisphosphate 3-kinase catalytic subunit alpha isoform (Homo sapiens, UniProt P42336); assay: Inhibition of human PI3Kalpha by TR-FRET based Adapta assay
Sequence of Phosphatidylinositol 4,5-bisphosphate 3-kinase catalytic subunit alpha isoform (P42336 whole entry, canonical isoform): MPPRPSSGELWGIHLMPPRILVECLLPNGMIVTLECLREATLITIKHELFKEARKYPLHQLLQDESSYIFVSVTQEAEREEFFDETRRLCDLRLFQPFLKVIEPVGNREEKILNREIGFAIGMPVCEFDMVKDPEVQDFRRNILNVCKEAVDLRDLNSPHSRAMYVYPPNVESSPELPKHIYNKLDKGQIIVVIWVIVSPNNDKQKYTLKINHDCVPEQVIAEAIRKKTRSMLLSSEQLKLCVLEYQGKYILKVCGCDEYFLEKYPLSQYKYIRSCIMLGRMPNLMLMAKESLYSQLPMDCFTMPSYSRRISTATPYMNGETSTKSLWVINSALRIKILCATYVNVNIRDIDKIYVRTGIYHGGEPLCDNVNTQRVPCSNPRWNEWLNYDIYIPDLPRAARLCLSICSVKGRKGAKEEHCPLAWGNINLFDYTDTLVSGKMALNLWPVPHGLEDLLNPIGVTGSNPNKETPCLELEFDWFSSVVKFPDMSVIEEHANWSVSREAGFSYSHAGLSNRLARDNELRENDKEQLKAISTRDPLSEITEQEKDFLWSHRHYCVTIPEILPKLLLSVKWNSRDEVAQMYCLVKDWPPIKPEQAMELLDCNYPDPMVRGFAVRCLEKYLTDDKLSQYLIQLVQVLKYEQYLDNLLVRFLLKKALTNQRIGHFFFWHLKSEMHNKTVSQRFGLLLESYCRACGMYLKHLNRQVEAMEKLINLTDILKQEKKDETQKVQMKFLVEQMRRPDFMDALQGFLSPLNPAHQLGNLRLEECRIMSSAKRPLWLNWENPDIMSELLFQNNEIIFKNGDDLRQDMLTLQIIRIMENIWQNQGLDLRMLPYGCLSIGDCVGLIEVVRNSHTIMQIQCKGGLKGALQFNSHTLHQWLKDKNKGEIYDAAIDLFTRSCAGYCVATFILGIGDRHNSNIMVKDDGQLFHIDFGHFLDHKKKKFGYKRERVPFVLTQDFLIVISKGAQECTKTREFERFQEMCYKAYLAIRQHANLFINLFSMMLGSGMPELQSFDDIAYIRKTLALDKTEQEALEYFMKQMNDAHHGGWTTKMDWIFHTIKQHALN

[3] = molecular target: Phosphatidylinositol 4,5-bisphosphate 3-kinase catalytic subunit gamma isoform (Homo sapiens, UniProt P48736); assay: Inhibition of human PI3Kgamma by TR-FRET based Adapta assay
Sequence of Phosphatidylinositol 4,5-bisphosphate 3-kinase catalytic subunit gamma isoform (P48736 whole entry, canonical isoform): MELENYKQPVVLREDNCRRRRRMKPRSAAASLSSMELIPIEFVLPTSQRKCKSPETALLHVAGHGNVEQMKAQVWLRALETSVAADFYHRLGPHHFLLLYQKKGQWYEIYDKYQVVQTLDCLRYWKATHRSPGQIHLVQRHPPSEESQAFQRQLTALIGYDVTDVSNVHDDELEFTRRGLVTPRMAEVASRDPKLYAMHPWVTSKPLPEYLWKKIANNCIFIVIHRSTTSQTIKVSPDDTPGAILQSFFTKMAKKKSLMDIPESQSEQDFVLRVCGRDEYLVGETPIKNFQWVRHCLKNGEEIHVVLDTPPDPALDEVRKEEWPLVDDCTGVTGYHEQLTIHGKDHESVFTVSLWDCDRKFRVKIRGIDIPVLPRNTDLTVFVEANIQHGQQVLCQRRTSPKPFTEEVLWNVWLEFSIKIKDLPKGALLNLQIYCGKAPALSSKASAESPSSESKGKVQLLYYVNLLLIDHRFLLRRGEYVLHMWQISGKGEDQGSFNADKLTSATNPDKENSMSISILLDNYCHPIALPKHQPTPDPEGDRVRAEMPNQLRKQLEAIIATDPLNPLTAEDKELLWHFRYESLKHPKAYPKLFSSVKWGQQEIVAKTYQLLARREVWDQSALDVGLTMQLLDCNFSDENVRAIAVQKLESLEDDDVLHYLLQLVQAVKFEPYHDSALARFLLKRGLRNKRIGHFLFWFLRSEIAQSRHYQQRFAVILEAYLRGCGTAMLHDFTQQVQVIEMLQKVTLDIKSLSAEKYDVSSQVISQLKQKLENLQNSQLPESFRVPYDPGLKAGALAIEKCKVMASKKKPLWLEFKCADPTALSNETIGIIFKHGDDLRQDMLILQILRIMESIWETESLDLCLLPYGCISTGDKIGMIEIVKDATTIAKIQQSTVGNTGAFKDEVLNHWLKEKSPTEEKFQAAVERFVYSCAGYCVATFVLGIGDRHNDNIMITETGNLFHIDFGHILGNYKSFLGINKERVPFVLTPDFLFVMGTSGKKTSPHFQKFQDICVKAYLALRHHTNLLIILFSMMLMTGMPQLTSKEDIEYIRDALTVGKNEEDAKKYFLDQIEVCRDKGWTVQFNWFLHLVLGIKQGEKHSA

[4] = molecular target: Phosphatidylinositol 4,5-bisphosphate 3-kinase catalytic subunit beta isoform (Homo sapiens, UniProt P42338); assay: Inhibition of human PI3Kbeta by TR-FRET based Adapta assay
Sequence of Phosphatidylinositol 4,5-bisphosphate 3-kinase catalytic subunit beta isoform (P42338 whole entry, canonical isoform): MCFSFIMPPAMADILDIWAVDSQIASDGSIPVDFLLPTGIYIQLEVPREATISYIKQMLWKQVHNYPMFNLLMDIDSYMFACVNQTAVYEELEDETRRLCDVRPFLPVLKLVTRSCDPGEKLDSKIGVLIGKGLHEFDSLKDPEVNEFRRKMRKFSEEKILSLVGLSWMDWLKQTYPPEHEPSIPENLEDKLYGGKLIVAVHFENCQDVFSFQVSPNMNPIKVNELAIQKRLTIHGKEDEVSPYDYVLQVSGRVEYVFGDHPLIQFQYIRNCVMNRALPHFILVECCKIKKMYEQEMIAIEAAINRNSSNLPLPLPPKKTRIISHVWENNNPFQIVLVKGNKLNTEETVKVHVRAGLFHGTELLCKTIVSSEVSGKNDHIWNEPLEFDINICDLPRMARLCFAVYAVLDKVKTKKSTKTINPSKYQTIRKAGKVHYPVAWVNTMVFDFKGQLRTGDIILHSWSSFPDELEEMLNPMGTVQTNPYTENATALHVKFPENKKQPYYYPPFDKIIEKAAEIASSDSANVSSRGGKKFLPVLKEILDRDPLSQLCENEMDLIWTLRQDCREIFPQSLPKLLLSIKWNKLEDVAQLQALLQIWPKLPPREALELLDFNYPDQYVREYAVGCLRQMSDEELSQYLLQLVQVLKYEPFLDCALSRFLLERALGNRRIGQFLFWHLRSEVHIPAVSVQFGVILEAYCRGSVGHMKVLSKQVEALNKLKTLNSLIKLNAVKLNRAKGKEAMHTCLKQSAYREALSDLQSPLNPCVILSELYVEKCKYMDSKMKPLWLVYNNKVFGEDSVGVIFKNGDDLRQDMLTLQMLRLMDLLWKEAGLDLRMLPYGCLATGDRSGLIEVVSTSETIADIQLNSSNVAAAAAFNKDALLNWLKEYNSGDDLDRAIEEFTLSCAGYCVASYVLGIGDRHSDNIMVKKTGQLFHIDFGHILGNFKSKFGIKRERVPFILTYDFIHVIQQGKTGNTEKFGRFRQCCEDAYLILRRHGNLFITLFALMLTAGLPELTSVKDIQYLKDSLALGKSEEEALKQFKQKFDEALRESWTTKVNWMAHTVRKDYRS
Summary of the method: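 Purified human PI3K isoforms α, β, γ and δ assayed by fluorescence-based Adapta TR-FRET lipid kinase assay (outsourced). Inhibitor range 0.1 nM–10 μM. IC₅₀ is the mean ± SEM of three experiments, each run in duplicate.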

| IC50 [1] | IC50 [2] | IC50 [3] | IC50 [4] | SMILES |
| --- | --- | --- | --- | --- |
| 2.9 nM | 8.2 nM |  |  | CC(=O)N1CCN(c2nc(N3CCOCC3)nc(-n3c(C(F)F)nc4ccccc43)n2)CC1 |
| 142 nM | 180 nM |  |  | FC(F)c1nc2ccccc2n1-c1nc(N2CCNCC2)nc(N2CCOCC2)n1 |
| 47 nM | 148 nM | 869 nM | 627 nM | CNCCN(CCO)c1nc(N2CCOCC2)nc(-n2c(C(F)F)nc3ccccc32)n1 |
